One compound from ChEMBL document CHEMBL3612059, “Synthesis of 1,2-benzisoxazole tethered 1,2,3-triazoles that exhibit anticancer activity in acute myeloid leukemia cell lines by inhibiting histone deacetylases, and inducing p21 and tubulin acetylation” (Bioorg Med Chem, 2015) can be followed below.

Structures are written as SMILES. Activity calls are given as the source filed them. No cut-off for these calls is given here.

For data set [1], the system named is MOLM-13 (Homo sapiens). The data set is described as follows: Induction of apoptosis in human MOLM13 cells assessed as upregulation of cleaved PARP expression after 24 hrs by Western blot analysis.
Data set [2] concerns MV4-11. The data set is described as follows: Cell cycle arrest in human MV4-11 cells assessed as decrease in cells level at G1 phase after 72 hrs by propidium iodide staining-based flow cytometric analysis. The class given is functional. Put shortly: (§1)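 Cells in RPMI with 10 % FBS at 37 °C, 5 % CO₂; treated up to 72 h, washed in cold PBS, fixed in -20 °C-precooled 70 % ethanol at 4 °C. Stained with 50 µg/ml PI, 1 % Triton X-100 and 20 µg/ml RNase A in PBS, 30 min, 37 °C, dark. Cell-cycle phases read by flow cytometry; three independent experiments, mean ± SD.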

Data set [3] deals with MV4-11. In words: Effect on total histone H3 protein expression in human MV4-11 cells by Western blot analysis. The class given is ADME, cell-based. Put shortly: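 Histones acid-extracted from MV4-11 cells: Triton/EDTA buffer lysis, NaCl wash, then 0.24 M H₂SO₄ final on ice for 2 h and acetone precipitation. Protein measured by Bradford. 0.5 µg loaded on 4-20 % gradient gels and transferred to PVDF. Anti-histone H3 probed as loading control alongside anti-acetyl-H3 (1:1000 in 5 % milk, overnight, 4 °C); HRP secondary 1 h, ECL detection.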
For orientation: In western blotting, separated proteins are transferred to a membrane and probed.

Data set [4] deals with T1, Protein deacetylase HDAC6 (Homo sapiens) (UniProt Q9UBN7).
T1 sequence (whole entry): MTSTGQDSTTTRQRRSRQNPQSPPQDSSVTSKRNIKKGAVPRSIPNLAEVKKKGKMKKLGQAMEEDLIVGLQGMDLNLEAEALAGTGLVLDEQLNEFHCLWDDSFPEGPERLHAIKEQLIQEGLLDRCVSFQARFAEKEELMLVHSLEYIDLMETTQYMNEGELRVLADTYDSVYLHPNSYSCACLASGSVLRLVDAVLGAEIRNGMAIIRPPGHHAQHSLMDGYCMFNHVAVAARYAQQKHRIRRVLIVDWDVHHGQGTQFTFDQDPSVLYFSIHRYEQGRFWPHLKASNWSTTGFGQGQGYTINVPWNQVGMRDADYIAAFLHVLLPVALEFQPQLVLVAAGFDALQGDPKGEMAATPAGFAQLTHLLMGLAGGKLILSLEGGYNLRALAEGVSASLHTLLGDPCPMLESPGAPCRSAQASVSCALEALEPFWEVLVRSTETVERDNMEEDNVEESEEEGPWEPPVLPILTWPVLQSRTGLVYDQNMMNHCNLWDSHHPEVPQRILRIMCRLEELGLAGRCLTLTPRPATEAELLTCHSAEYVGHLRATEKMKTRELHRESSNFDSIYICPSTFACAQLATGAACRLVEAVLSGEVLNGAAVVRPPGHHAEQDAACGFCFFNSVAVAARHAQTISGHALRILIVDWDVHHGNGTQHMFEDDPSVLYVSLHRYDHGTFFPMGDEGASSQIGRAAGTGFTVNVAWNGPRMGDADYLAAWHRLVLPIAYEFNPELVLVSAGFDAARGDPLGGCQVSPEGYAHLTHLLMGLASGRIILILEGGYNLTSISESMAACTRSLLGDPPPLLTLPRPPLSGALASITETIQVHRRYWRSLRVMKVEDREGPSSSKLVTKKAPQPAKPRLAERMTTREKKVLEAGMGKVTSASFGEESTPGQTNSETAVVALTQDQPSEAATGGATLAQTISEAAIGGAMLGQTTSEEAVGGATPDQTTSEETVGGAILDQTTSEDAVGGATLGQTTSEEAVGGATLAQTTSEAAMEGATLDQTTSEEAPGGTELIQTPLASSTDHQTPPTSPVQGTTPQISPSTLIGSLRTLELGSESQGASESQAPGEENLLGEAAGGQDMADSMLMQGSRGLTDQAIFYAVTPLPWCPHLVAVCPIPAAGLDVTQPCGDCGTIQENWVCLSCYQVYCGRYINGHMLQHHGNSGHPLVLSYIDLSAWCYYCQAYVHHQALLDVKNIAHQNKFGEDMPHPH
In words: Inhibition of HDAC6 in human MV4-11 cells assessed as increase in acetylation of tubulin at lysine 40 by Western blot analysis. The format is cell-based.

Data set [5] relates to MV4-11. The data set is described as follows: Upregulation of p21 protein expression in human MV4-11 cells by Western blot analysis. The format is functional, cell-based.
The subject of data set [6] is MOLM-13 (Homo sapiens). In words: Induction of apoptosis in human MOLM13 cells assessed as necrotic cells at 10 uM after 72 hrs by Annexin V-FITC/propidium iodide staining-based flow cytometric analysis (reference value: 3%). In general terms: In flow cytometry, cells or beads pass a laser one at a time.
Data set [7] relates to MV4-11. In words: Cell cycle arrest in human MV4-11 cells assessed as accumulation at G2/M phase after 72 hrs by propidium iodide staining-based flow cytometric analysis. The format is functional. Put shortly: as §1
Data set [8] has as its system MOLM-13 (Homo sapiens). The data set is described as follows: Induction of apoptosis in human MOLM13 cells assessed as necrotic cells at 5 uM after 72 hrs by Annexin V-FITC/propidium iodide staining-based flow cytometric analysis (reference value: 3%).
For data set [9], the system named is MV4-11. In words: Induction of apoptosis in human MV4-11 cells assessed as early apoptotic cells at 2.5 uM after 72 hrs by Annexin V-FITC/propidium iodide staining-based flow cytometric analysis (reference value: 7%). The format is functional. Put shortly: (§2)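 100,000 cells per well treated with 2.5, 5.0 or 10 μM for 72 h. Washed in ice-cold Ca/Mg-free PBS, resuspended in 100 μl binding buffer, stained with 5 μl PI plus 3 μl annexin V-FITC for 15 min in the dark, then read immediately by flow cytometry. Quadrants scored as live, early apoptotic, late apoptotic and necrotic.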

For data set [10], the system named is MOLM-14. The data set is described as follows: Induction of apoptosis in human MOLM14 cells assessed as early apoptotic cells at 5 uM after 72 hrs by Annexin V-FITC/propidium iodide staining-based flow cytometric analysis (reference value: 7%). The format is functional. The method, boiled down: as §2
In data set [11] the target is T1, Protein deacetylase HDAC6 (Homo sapiens). In words: Inhibition of HDAC6 in human MOLM14 cells assessed as increase in acetylation of tubulin at lysine 40 by Western blot analysis. To be noted: MOLM-14. The class given is cell-based.
Data set [12] concerns MOLM-14. In words: Induction of apoptosis in human MOLM14 cells assessed as late apoptotic cells at 10 uM after 72 hrs by Annexin V-FITC/propidium iodide staining-based flow cytometric analysis (reference value: 2%). The class given is functional. Put shortly:
as §2

In data set [13] the test system is MOLM-14. The data set is described as follows: Cell cycle arrest in human MOLM14 cells assessed as accumulation at G2/M phase after 72 hrs by propidium iodide staining-based flow cytometric analysis. The class given is functional. Put shortly: as §1
In data set [14] the test system is MOLM-13 (Homo sapiens). The data set is described as follows: Induction of apoptosis in human MOLM13 cells assessed as late apoptotic cells at 5 uM after 72 hrs by Annexin V-FITC/propidium iodide staining-based flow cytometric analysis (reference value: 7%).
Data set [15] concerns MOLM-13 (Homo sapiens). In words: Induction of apoptosis in human MOLM13 cells assessed as early apoptotic cells at 2.5 uM after 72 hrs by Annexin V-FITC/propidium iodide staining-based flow cytometric analysis (reference value: 11%).

Regarding `c1ccc(Oc2ccc(-c3cn(-c4noc5ccccc45)nn3)cc2)cc1`, the Activity entry with MOLM-13 (Homo sapiens) [1] is “Dose-dependent effect”; in the data set with MV4-11 [3], “Non-toxic”; with MOLM-13 (Homo sapiens) [6], 18%; in the data set with MOLM-13 (Homo sapiens) [8], 18%; with MV4-11 [9] it was 9%; with MOLM-14 [10], 17%. Further, the results for the Activity in the data set on MOLM-14 [12], with MOLM-13 (Homo sapiens) [14] and in the data set with MOLM-13 (Homo sapiens) [15] were 30%, 26% and 15%, respectively. The outcome in the data set with MV4-11 [2], in the data set on MV4-11 [5], with MV4-11 [7] and in the data set on MOLM-14 [13] was Active. The inhibition result in [4] and in data set [11] was “Active” throughout.
